Experiment [1] is filed under the species Cavia porcellus. The experiment is described as follows: Compound was tested in vitro for positive chronotropic action. It is filed as functional. Put shortly: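 Isolated right atrium from male Hartley guinea pig (300–500 g) in Krebs–Henseleit, 95% O2–5% CO2, 25 °C, 0.5 g tension. Cumulative compound concentrations, at least five spanning the EC20. Beating rate recorded by cardiotachometer triggered by isometric contraction. Value is the concentration raising the unstimulated rate by 20% (EC20). DMSO below 0.5% final.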

The target of another experiment is Phosphodiesterase 1 (Homo sapiens, UniProt P54750+Q01064+Q14123). The experiment is described as follows: Inhibitory activity against PDE1 from cerebral cortex. It is filed as tissue-based. Put shortly: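 PDE I (Ca2+/calmodulin-stimulated, cerebral cortex) and PDE III (cGMP-inhibited, heart) isolated by the Reeves method. […] IC50 fitted by nonlinear least squares. Final DMSO below 0.5%.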

Another experiment has as its target Phosphodiesterase 4 (Homo sapiens, UniProt P27815+Q08499+Q07343+Q08493). The experiment is described as follows: Inhibitory activity against Phosphodiesterase 4 from cerebral cortex.
Experiment [2] is filed under the species Cavia porcellus. The experiment is described as follows: Tested in vitro for tracheal relaxation. It counts as functional. Conditions: Trachea. The procedure, abridged:
(§1)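 Tracheal ring-chains from male Hartley guinea pigs (300–500 g), 37 °C Krebs–Henseleit pH 7.4, 95% O2–5% CO2, 0.5 g tension, isometric recording. After full relaxation with 1.0 μM isoprenaline and washout, spontaneous tone redeveloped. Cumulative compound concentrations then given, at least five spanning the EC50.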

For the next experiment, the target named is Phosphodiesterase 3 (Homo sapiens, UniProt Q14432+Q13370). The experiment is described as follows: Inhibitory activity against Phosphodiesterase 3 from heart. It counts as protein assay. Put shortly: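 PDE I (Ca2+/calmodulin-stimulated, cerebral cortex) and PDE III (cGMP-inhibited, heart) isolated by the Reeves method. IC50 fitted by nonlinear least squares. Final DMSO below 0.5%.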

Experiment [3] has as its system Suncus murinus. Briefly: Emetic effect in shrews at 10 mg/kg peroral dose, 3 of 3 animals affected. It is filed as functional. Conditions: route oral.
The species entered for experiment [4] is Cavia porcellus. The experiment is described as follows: In vitro positive chronotropic effect. It counts as functional. Put shortly:
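Isolated right atrium from male Hartley guinea pigs (300–500 g) in Krebs–Henseleit, 25 °C, 95% O2–5% CO2, 0.5 g tension. Cumulative compound concentrations; beating rate recorded by cardiotachometer triggered by isometric contraction. EC20 is the concentration raising unstimulated rate by 20%, from over five concentrations. DMSO below 0.5% final.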

Experiment [5] is filed under the species Cavia porcellus. The experiment is described as follows: In vitro guinea pig tracheal relaxation. Conditions: Trachea. It is filed as functional. The procedure, abridged: as §1
Experiment [6] is filed under the species Cavia porcellus. Briefly: Negative inotropic response to adenosine in guinea pig left atrium. It counts as functional. Conditions: Cardiac atrium, read-out: pA2 (converted).
The test system of experiment [7] is Suncus murinus. The experiment is described as follows: (§2) Emetic effect in shrews at 30 mg/kg peroral dose, 0 of 3 animals affected. It counts as functional. Conditions: route oral.
Experiment [8] concerns Suncus murinus. The experiment is described as §2. Conditions: route oral. It is filed as functional. This is another data set of the same source.
Experiment [9] has as its system Suncus murinus. Briefly: Emetic effect in shrews at 100 mg/kg peroral dose, 0 of 3 animals affected. It is filed as functional. Conditions: route oral.
Experiment [10] deals with Suncus murinus. Briefly: Emetic effect in shrews at 30 mg/kg peroral dose, 3 of 3 animals affected. It is filed as functional. Conditions: route oral.

This note sets out measurements from ChEMBL document CHEMBL1130176, “Selective inhibitors of cyclic AMP-specific phosphodiesterase: heterocycle-condensed purines” (J Med Chem, 1997).

By EC20 is commonly meant the concentration needed for an effect of 20%. By IC50 is commonly meant the concentration that gives 50% inhibition. A higher IC50 goes with weaker potency in that assay. Broadly, the EC50 is the concentration at which the effect is half-maximal. The low end stands for higher potency in that assay, the high end for lower potency in that assay.

In turn, `CCCn1cnc2c1n(CCC)c(=O)n1ccnc21` displayed an EC20 in the experiment filed under Cavia porcellus [1] of 19 µM. For the same compound, the values for the IC50 against Phosphodiesterase 1, against Phosphodiesterase 4 and at Phosphodiesterase 3 were 40 µM, 1.4 µM and more than 100 µM, respectively. This compound also yielded a concentration giving a half-maximal response (EC50) in the experiment listed under Cavia porcellus [2] of 0.5 µM. This compound also returned an Emesis in the experiment on Suncus murinus [3] of 3.

Regarding `CCCn1cnc2c1c1nccn1c(=O)n2CCC`, in the experiment listed under Cavia porcellus [1], the EC20 was 84 µM. Also, the IC50 on Phosphodiesterase 1 is 14 µM; against Phosphodiesterase 4, 1.9 µM; on Phosphodiesterase 3 it was more than 100 µM. In the experiment filed under Cavia porcellus [2], the EC50 was found to be 0.7 µM.

For the compound `CCCn1cnc2c1c1nnnn1c(=O)n2CCC`, in the experiment listed under Cavia porcellus [1], the EC20 was more than 100 µM. The IC50 against Phosphodiesterase 1 was more than 100 µM; against Phosphodiesterase 4 it was 18 µM; against Phosphodiesterase 3, more than 100 µM. Besides, the EC50 in the experiment filed under Cavia porcellus [2] was determined as 51 µM.

`CCCN1C(=O)N2CCCCN=C2c2ncn(CCC)c21` registered an EC20 in the experiment filed under Cavia porcellus [1] of more than 100 µM. The results for the IC50 at Phosphodiesterase 1, against Phosphodiesterase 4 and against Phosphodiesterase 3 were more than 100 µM, 13 µM and more than 100 µM, respectively. In the experiment listed under Cavia porcellus [2], this compound gave an EC50 of 2.5 µM.

As to `CCCN1C(=O)N2CCN=C2c2c1ncn2CCC`, the EC20 in the experiment filed under Cavia porcellus [1] was more than 100 µM. Further, the IC50 against Phosphodiesterase 1 was more than 100 µM; at Phosphodiesterase 4, 5.1 µM; at Phosphodiesterase 3 it was more than 100 µM. In addition, the EC50 in the experiment filed under Cavia porcellus [2] was 2.5 µM.

For the compound `CCCCOc1cc(CC2CNC(=O)N2)ccc1OC` (stereo unspecified) [RO-201724], the IC50 on Phosphodiesterase 1 and against Phosphodiesterase 3 was more than 300 µM throughout. The same compound gave an EC20 in the experiment filed under Cavia porcellus [4] of more than 100 µM. This compound came in with an EC50 in the experiment listed under Cavia porcellus [5] of 0.12 µM.

Consider `CCCn1c(=O)n2nnnc2c2[nH]cnc21`, for which the EC20 in the experiment filed under Cavia porcellus [1] was more than 100 µM. The IC50 against Phosphodiesterase 1, against Phosphodiesterase 4 and on Phosphodiesterase 3 was more than 100 µM each time. Also, in the experiment filed under Cavia porcellus [2], the EC50 was more than 100 µM.

The compound `CCCN1C(=O)N2CCCN=C2c2c1ncn2CCC` displayed an EC20 in the experiment filed under Cavia porcellus [1] of more than 100 µM. The IC50 against Phosphodiesterase 1 is more than 100 µM; at Phosphodiesterase 4, 49 µM; against Phosphodiesterase 3, more than 100 µM. In the experiment filed under Cavia porcellus [2], this compound gave an EC50 of 8.2 µM.

Take `CCCn1cnc2c1n(CCC)c(=O)n1nnnc21`: the EC20 in the experiment listed under Cavia porcellus [1] was more than 100 µM. Further, the values for the half-inhibitory concentration (IC50) at Phosphodiesterase 1, at Phosphodiesterase 4 and against Phosphodiesterase 3 were more than 100 µM, 39 µM and more than 100 µM, respectively. The compound further came in with an EC50 in the experiment listed under Cavia porcellus [2] of 68 µM.

For `Cn1c(=O)c2nc[nH]c2n(C)c1=O.O` [THEOPHYLLINE], the IC50 on Phosphodiesterase 1 came to 356 µM. For the same compound, in the experiment listed under Cavia porcellus [4], the 20% effect concentration (EC20) came to 88 µM. In addition, the Kb in the experiment listed under Cavia porcellus [6] is 29.5 µM.

Regarding `CCCN1C(=O)N2CCCCN=C2c2[nH]cnc21`, the EC20 in the experiment listed under Cavia porcellus [1] was more than 100 µM. The half-maximal inhibitory concentration (IC50) at Phosphodiesterase 1, on Phosphodiesterase 4 and against Phosphodiesterase 3 was more than 100 µM each time. It took 53 µM to reach a half-maximal effect in the experiment filed under Cavia porcellus [2] (EC50).

On to `CCCN1C(=O)N2CCN=C2c2[nH]cnc21`, for which the 20% effect concentration (EC20) in the experiment filed under Cavia porcellus [1] is more than 100 µM. Moreover, the IC50 at Phosphodiesterase 1, at Phosphodiesterase 4 and against Phosphodiesterase 3 was more than 100 µM throughout. In the experiment listed under Cavia porcellus [2], this compound returned an EC50 of 31 µM.

In the experiment on Suncus murinus [3], `COc1ccc(C2CNC(=O)C2)cc1OC1CCCC1` (stereo unspecified) [ROLIPRAM] gave an Emesis of 3.

As to `Nc1cc(-c2ccncc2)c[nH]c1=O` [INAMRINONE], the EC20 in the experiment listed under Cavia porcellus [1] was 62 µM. The IC50 against Phosphodiesterase 1 is more than 300 µM. The compound further came in with an EC50 in the experiment listed under Cavia porcellus [2] of 7.4 µM.

Regarding `CCCN1C(=O)N2CCN=C2c2ncn(CCC)c21`, in the experiment listed under Cavia porcellus [1], the EC20 was more than 100 µM. The values for the IC50 on Phosphodiesterase 1, on Phosphodiesterase 4 and on Phosphodiesterase 3 were more than 100 µM, 1.6 µM and more than 100 µM, respectively. Besides, the EC50 in the experiment listed under Cavia porcellus [2] is 1 µM. Besides, the Emesis in the experiment on Suncus murinus [7], in the experiment on Suncus murinus [8] and in the experiment on Suncus murinus [9] was 0 in each case.

In the experiment with Suncus murinus [10], `CCCCn1c(=O)c2c(ncn2CC(C)=O)n(CCCC)c1=O` [DENBUFYLLINE] came in with an Emesis of 3.

Regarding `CCCN1C(=O)N2CCCN=C2c2ncn(CCC)c21`, the EC20 in the experiment filed under Cavia porcellus [1] is more than 100 µM. For the same compound, the values for the 50% inhibitory concentration (IC50) against Phosphodiesterase 1, against Phosphodiesterase 4 and on Phosphodiesterase 3 were more than 100 µM, 4.7 µM and more than 100 µM, respectively. This compound yielded an EC50 in the experiment filed under Cavia porcellus [2] of 2.1 µM.

In turn, `CCCN1C(=O)N2CCCN=C2c2[nH]cnc21` registered an EC20 in the experiment listed under Cavia porcellus [1] of more than 100 µM. The IC50 on Phosphodiesterase 1, on Phosphodiesterase 4 and at Phosphodiesterase 3 was more than 100 µM each time. For the same compound, the concentration giving a half-maximal response (EC50) in the experiment filed under Cavia porcellus [2] amounted to 22 µM.

Compound `CCCn1c(=O)n2ccnc2c2[nH]cnc21` yielded an EC20 in the experiment filed under Cavia porcellus [1] of 90 µM. Besides, the results for the IC50 on Phosphodiesterase 1, against Phosphodiesterase 4 and on Phosphodiesterase 3 were more than 100 µM, 3.1 µM and more than 100 µM, respectively. Moreover, the concentration giving a half-maximal response (EC50) in the experiment listed under Cavia porcellus [2] is 1.6 µM.
